The term IC50 denotes the concentration at which inhibition is half-maximal.

18 compounds from ChEMBL document CHEMBL2046277, “Design, synthesis and biological evaluation of β-carboline derivatives as novel inhibitors targeting B-Raf kinase” (Bioorg Med Chem Lett, 2012) can be followed below.

The target in the assay is Serine/threonine-protein kinase B-raf (Homo sapiens, UniProt P15056). Kind of assay: Inhibition of human wild type B-Raf kinase assessed as change in ATP consumption by luciferase-luiferin-coupled chemiluminescent assay. Summed up: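 Wild-type B-Raf enzyme pre-incubated with compound 30 min at 30 °C, then ATP plus unactivated MEK1 substrate added and reacted 1 h at 30 °C. ADP-Glo reagent 40 min at 27 °C, then kinase detection reagent 30 min at 27 °C, luminescence read. IC50 fitted from inhibition rates; mean of two experiments.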
Sequence of Serine/threonine-protein kinase B-raf (P15056 whole entry): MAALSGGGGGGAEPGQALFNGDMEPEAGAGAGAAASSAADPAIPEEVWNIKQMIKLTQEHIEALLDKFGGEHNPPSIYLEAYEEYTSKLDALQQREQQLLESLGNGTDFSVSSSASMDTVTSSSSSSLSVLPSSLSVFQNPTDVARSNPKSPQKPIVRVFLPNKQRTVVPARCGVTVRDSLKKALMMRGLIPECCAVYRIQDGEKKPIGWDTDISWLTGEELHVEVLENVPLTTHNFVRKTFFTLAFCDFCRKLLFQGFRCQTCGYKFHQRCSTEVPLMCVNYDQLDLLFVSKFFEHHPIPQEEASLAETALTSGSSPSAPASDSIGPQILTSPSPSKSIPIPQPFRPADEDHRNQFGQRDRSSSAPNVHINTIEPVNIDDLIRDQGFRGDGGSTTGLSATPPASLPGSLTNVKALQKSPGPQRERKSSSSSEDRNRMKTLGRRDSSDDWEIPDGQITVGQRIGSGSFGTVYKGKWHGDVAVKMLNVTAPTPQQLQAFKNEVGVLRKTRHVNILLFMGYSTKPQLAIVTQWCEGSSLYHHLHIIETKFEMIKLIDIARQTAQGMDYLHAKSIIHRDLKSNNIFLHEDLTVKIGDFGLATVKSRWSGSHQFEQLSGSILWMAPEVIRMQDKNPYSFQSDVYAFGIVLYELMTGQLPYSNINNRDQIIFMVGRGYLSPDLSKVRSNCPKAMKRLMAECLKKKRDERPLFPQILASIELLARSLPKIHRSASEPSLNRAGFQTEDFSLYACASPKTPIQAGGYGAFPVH

With `COC(CNS(=O)(=O)c1ccc2[nH]c3c(C(N)=O)nccc3c2c1)OC`, the IC50 stood at 91.5 µM.

As to `NC(=O)c1nccc2c1[nH]c1ccc(S(=O)(=O)NCCO)cc12`, the IC50 turned out to be 23.7 µM. On to `NC(=O)c1nccc2c1[nH]c1ccc(S(=O)(=O)NCCCO)cc12`, for which the half-maximal inhibitory concentration (IC50) was determined as 20.5 µM. `NC(=O)c1nccc2c1[nH]c1ccc(S(=O)(=O)Nc3ccc(F)cc3)cc12`: the IC50 stood at 8.89 µM. To `NC(=O)c1nccc2c1[nH]c1ccc(S(=O)(=O)NCC(O)CO)cc12` (stereo not drawn) belongs 45.1 µM; to `COCCCNS(=O)(=O)c1ccc2[nH]c3c(C(N)=O)nccc3c2c1`, 22.7 µM; to `CN(C)CCCNS(=O)(=O)c1ccc2[nH]c3c(C(N)=O)nccc3c2c1`, 1.62 µM.

In the case of `Cc1ccc(NS(=O)(=O)c2ccc3[nH]c4c(C(N)=O)nccc4c3c2)cc1`, the IC50 stood at 20.5 µM. For the compound `NC(=O)c1nccc2c1[nH]c1ccc(S(=O)(=O)Nc3nccs3)cc12`, the IC50 stood at 7.48 µM. As for `NS(=O)(=O)c1ccc2[nH]c3cnccc3c2c1`, the IC50 worked out at 2.49 µM. With `CC(=O)NS(=O)(=O)c1ccc2[nH]c3cnccc3c2c1` the figure was 59.1 µM; with `CCCNS(=O)(=O)c1ccc2[nH]c3c(C(N)=O)nccc3c2c1`, 28.5 µM; with `CCN(CC)CCCNS(=O)(=O)c1ccc2[nH]c3c(C(N)=O)nccc3c2c1`, 2.81 µM. On to `NC(=O)c1nccc2c1[nH]c1ccc(S(=O)(=O)Nc3ccccc3)cc12`, for which the IC50 was 2.74 µM. For `CC(O)CNS(=O)(=O)c1ccc2[nH]c3c(C(N)=O)nccc3c2c1` (stereo not drawn), the half-inhibitory concentration (IC50) was determined as 22 µM. On to `NC(=O)c1nccc2c1[nH]c1ccc(S(=O)(=O)NC3CC3)cc12`, for which the IC50 amounted to 9.07 µM. In the case of `NC(=O)c1nccc2c1[nH]c1ccc(S(N)(=O)=O)cc12`, the IC50 turned out to be 2.12 µM. Regarding `NC(=O)c1nccc2c1[nH]c1ccc(S(=O)(=O)Nc3ccccn3)cc12`, the IC50 was 3.76 µM.
